From ChEMBL document CHEMBL1165941, “Design and synthesis of 2,4-disubstituted polyhydroquinolines as prospective antihyperglycemic and lipid modulating agents” (Bioorg Med Chem, 2010)
Active and inactive are the calls of the source. The rule behind the calls is not given here.

Experiments:
[1] = biological target: T1, Glucose-6-phosphatase catalytic subunit 1 (Homo sapiens) (UniProt P35575); assay: Inhibition of glucose-6-phosphatase assessed as inositol phosphate release at 100 uM after 30 mins; conditions: in the assay text read “inorganic phosphate” for “inositol phosphate”
T1 sequence (whole entry): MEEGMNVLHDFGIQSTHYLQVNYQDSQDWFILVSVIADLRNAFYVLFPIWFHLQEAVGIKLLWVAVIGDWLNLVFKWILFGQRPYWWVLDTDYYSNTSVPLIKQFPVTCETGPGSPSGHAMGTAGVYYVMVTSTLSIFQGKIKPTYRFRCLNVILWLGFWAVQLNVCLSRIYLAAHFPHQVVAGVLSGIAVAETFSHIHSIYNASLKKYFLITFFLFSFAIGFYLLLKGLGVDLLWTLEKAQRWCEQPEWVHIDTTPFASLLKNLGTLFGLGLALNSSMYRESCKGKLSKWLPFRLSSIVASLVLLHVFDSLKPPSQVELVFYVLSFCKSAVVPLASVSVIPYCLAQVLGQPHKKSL
Method in brief: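 Glucose-6-phosphatase was assayed in 0.3 M citrate pH 6.0 with 28 mM EDTA, 14 mM NaF, 200 mM glucose-6-phosphate and enzyme protein. After 30 min at 37 °C the reaction was stopped with 10% TCA. Activity was expressed as µmol Pi released per min per mg protein.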

[2] = Inhibition of glycogen phosphorylase assessed as […] phosphate release at 100 uM after 30 mins
Method in brief: (§1)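 Glycogen phosphorylase was incubated with glycogen, glucose-1-phosphate, NaF and 5′-AMP for 30 min at 37 °C. The reaction was stopped with 10% TCA and 0.1 M sodium acetate. Samples were held overnight at 4 °C, then released Pi was measured.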

[3] = Inhibition of alpha-glucosidase at 100 uM after 3 mins
Method in brief: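 α-Glucosidase (0.1 mg/mL, purified) was assayed in 67 mM sodium phosphate pH 6.8 with 1.0 mg/mL glutathione. The reaction was started with 3.0 mg/mL pNPG and followed at 405 nm every 30 s for 3 min.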

Rattus norvegicus [4] = assay: Antihyperglycemic activity in Charles Foster-Wistar albino rat sucrose loaded model assessed as decrease of blood glucose level at 100 mg/kg, po administered 30 mins before glucose challenge measured up to 120 mins by glucometer; format: functional; design: scale not given: the % may be the effect or the level left; conditions: in the assay text read “Sprague-Dawley” for “Charles Foster-Wistar”
Method in brief: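 Sprague–Dawley male rats with blood glucose 60–80 mg/dl, 5–6 per group, received 100 mg/kg orally as a suspension in 1.0% gum acacia; controls received vehicle. Sucrose 10.0 g/kg was given orally 30 min later. Glucose was read by glucometer at 30, 60, 90 and 120 min. Food was withheld. Percent activity came from AUC versus control.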

[5] = biological target: T2, Tyrosine-protein phosphatase non-receptor type 1 (Homo sapiens) (UniProt P18031); assay: Inhibition of PTP1B assessed as p-nitrophenolate ion production at 100 uM pretreated for 10 mins measured after 30 mins
T2 sequence (whole entry): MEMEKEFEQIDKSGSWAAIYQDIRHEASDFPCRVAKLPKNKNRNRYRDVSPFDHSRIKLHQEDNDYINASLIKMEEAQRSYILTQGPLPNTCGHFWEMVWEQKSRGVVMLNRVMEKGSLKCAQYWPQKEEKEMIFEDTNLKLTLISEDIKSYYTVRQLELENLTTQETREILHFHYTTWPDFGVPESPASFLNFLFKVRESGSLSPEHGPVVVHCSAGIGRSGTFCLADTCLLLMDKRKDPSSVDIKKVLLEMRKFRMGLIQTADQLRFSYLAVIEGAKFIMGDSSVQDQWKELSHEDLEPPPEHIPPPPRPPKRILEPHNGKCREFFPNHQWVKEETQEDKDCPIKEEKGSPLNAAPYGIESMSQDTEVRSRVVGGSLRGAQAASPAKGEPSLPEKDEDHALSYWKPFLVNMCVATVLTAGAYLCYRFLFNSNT
Method in brief: (§2)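 PTP1B was preincubated 10 min with compound, with and without 0.01% Triton X-100. Substrate was 10 mM pNPP in 50 mM HEPES pH 7.0 with 1 mM DTT and 2 mM EDTA. After 30 min at 37 °C the reaction was stopped with 0.1 N NaOH and A410 was read. Product was calculated with ε 1.78×10⁴ M⁻¹cm⁻¹. Sodium orthovanadate served as standard. IC50 came from dose–response curves.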

Rattus norvegicus [6] = assay: Antihyperglycemic activity in Sprague-Dawley albino rat streptozotocin-induced beta-cell damaged diabetic model assessed as decrease of blood glucose level at 100 mg/kg, po administered 30 mins before glucose challenge measured after 24 hrs by glucometer; format: functional; design: scale not given: the % may be the effect or the level left
Method in brief: (§3)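 Rats were made diabetic with streptozotocin 60 mg/kg ip in 100 mM citrate pH 4.5 after an overnight fast. Animals with glucose 144–270 mg/dl at 48 h were used, 5–6 per group. Compounds were given 100 mg/kg orally in 1.0% gum acacia. Sucrose 2.5 g/kg followed 30 min later. Glucose was read by glucostrips up to 300 min and at 24 h. Non-responders were excluded. Percent activity came from AUC versus control.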

[7] = biological target: T3, Tyrosine-protein phosphatase non-receptor type 1 (Homo sapiens, UniProt P18031); assay: Inhibition of PTP1B assessed as p-nitrophenolate ion production pretreated for 10 mins measured after 30 mins; method in brief: as §2
T3 sequence (P18031 whole entry): T2 sequence (whole entry)

Rattus norvegicus [8] = assay: Antihyperglycemic activity in Sprague-Dawley albino rat streptozotocin-induced beta-cell damaged diabetic model assessed as decrease of blood glucose level at 100 mg/kg, po administered 30 mins before glucose challenge measured after 5 hrs by glucometer; format: functional; design: scale not given: the % may be the effect or the level left; method in brief: as §3
[9] = biological target: Dipeptidyl peptidase 4 (Homo sapiens) (UniProt P27487); assay: Inhibition of DPP4 at 100 uM after 15 mins by spectrofluorimeter
Dipeptidyl peptidase 4 (Homo sapiens), sequence (P27487 whole entry, looked up): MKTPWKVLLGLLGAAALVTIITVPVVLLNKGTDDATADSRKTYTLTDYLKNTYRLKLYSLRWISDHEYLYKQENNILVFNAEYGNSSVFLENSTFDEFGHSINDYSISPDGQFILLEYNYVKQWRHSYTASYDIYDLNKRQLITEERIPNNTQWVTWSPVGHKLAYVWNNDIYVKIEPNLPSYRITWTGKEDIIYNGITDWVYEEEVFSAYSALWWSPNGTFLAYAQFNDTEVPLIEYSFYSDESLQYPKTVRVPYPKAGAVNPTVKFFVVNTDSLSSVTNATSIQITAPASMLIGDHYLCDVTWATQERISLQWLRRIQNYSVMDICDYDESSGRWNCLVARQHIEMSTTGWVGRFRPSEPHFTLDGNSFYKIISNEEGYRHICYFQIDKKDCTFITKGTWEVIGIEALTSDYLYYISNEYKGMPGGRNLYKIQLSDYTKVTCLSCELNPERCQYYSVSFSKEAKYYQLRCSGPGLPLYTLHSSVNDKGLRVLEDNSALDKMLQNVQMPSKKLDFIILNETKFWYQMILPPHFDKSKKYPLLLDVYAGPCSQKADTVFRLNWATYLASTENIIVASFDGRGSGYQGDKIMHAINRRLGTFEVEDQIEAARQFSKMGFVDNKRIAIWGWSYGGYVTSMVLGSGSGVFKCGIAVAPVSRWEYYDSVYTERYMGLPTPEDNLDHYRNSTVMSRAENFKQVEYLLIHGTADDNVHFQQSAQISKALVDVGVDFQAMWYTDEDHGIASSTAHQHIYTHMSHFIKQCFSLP
Method in brief: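 DPP-IV activity was measured at 37 °C as Gly-Pro-AMC (30 µM) cleavage in Tris–HCl pH 7.4 with test compound. Fluorescence was read at excitation 355 nm and emission 460 nm. The initial rate was taken over the first 15 min.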

Rattus norvegicus [10] = assay: Antidyslipidemic activity in Charles Foster rat assessed as reduction of Triton WR-1339-induced increase of blood total cholesterol level at 100 mg/kg, po after 18 hrs; format: functional; design: scale not given: the % may be the effect or the level left
Method in brief: (§4)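 Hyperlipidemia induced by Triton WR-1339, 400 mg/kg ip, in adult male Charles Foster rats (200–225 g), five per group. Compounds were macerated in 0.2% w/v gum acacia, suspended in water and given 100 mg/kg po together with triton. Plasma was obtained by centrifugation at 2500g, 4 °C, 10 min and diluted 1:3 in saline. TC, PL and TG were measured by enzymatic methods.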

Rattus norvegicus [11] = assay: Antidyslipidemic activity in Charles Foster rat assessed as reduction of Triton WR-1339-induced increase of blood triglyceride level at 100 mg/kg, po after 18 hrs; format: functional; design: scale not given: the % may be the effect or the level left; method in brief: as §4
Rattus norvegicus [12] = assay: Antidyslipidemic activity in Charles Foster rat assessed as reduction of Triton WR-1339-induced increase of blood phospholipid level at 100 mg/kg, po after 18 hrs; format: functional; design: scale not given: the % may be the effect or the level left; method in brief: as §4
[13] = Inhibition of glycogen phosphorylase assessed as inositol phosphate release after 30 mins; method in brief: as §1

| SMILES | inhibition [1] | inhibition [2] | inhibition [3] | inhibition [5] | IC50 [7] | inhibition [9] | IC50 [13] | Activity (Rattus norvegicus [4]) | Activity (Rattus norvegicus [6]) | Activity (Rattus norvegicus [8]) | Activity (Rattus norvegicus [10]) | Activity (Rattus norvegicus [11]) | Activity (Rattus norvegicus [12]) |
| --- | --- | --- | --- | --- | --- | --- | --- | --- | --- | --- | --- | --- | --- |
| COc1ccc(C2C=C(c3ccccc3)NC3=C2C(=O)CC(C)(C)C3)cc1 (stereo not given) | inactive | inactive | inactive | 71.8% | 14.5 µM | 8.6% |  | 17.8% | 10.9% | 8.8% |  |  |  |
| O=C1CCCC2=C1C(c1ccc(Cl)cc1)C=C(c1ccccc1)N2 (stereo not given) | 8.21% | 19.3% | 27.9% | 24.7% |  | inactive |  | 24.7% | 16.9% | 12.9% | -6.7% | -7.89% | -5.9% |
| Cc1ccc(C2=CC(c3ccccc3)C3=C(CC(C)(C)CC3=O)N2)cc1 (stereo not given) | inactive | 31.7% | inactive | 62.3% | 19.6 µM | inactive |  | 11.4% |  |  |  |  |  |
| CC1(C)CC(=O)C2=C(C1)NC(c1ccccc1)=CC2c1ccccc1 (stereo not given) | inactive | inactive | 34.3% | 41.8% |  | 12% |  | 24.9% | 13.3% | 17.3% | -17.89% | -16.45% | -19.23% |
| CCOC(=O)C1=CC(c2ccc(Br)cc2)C2=C(CC(C)(C)CC2=O)N1 (stereo not given) | inactive | 49.3% | inactive | 65.6% | 16.6 µM | inactive |  | 11.4% |  |  |  |  |  |
| Cc1ccc(C)c(OCCCC(C)(C)C(=O)O)c1 [GEMFIBROZIL] |  |  |  |  |  |  |  |  |  |  | -37.56% | -36.21% | -39.43% |
| CC1(C)CC(=O)C2=C(C1)NC(c1ccccc1)=CC2c1ccc([N+](=O)[O-])cc1 (stereo not given) | inactive | inactive | 22.4% | 84.7% | 6.1 µM | inactive |  | 14.1% |  |  |  |  |  |

Now from value to compound, other results behind:

| inhibition [1] | inhibition [2] | inhibition [3] | inhibition [5] | IC50 [7] | inhibition [9] | IC50 [13] | SMILES | Activity (Rattus norvegicus [4]) | Activity (Rattus norvegicus [6]) | Activity (Rattus norvegicus [8]) | Activity (Rattus norvegicus [10]) | Activity (Rattus norvegicus [11]) | Activity (Rattus norvegicus [12]) |
| --- | --- | --- | --- | --- | --- | --- | --- | --- | --- | --- | --- | --- | --- |
| 11.4% | 18.9% | inactive | 82.5% | 7.7 µM | 18.6% |  | CC1(C)CC(=O)C2=C(C1)NC(c1ccccc1)=CC2c1ccco1 (stereo not given) | 14.6% |  |  |  |  |  |
| 21.9% | 17.4% | inactive | 70.3% | 12.6 µM | inactive |  | O=C1CCCC2=C1C(c1ccc(F)cc1)C=C(c1ccccc1)N2 (stereo not given) | 34.5% | 24.1% | 19.6% |  |  |  |
| inactive | 61.2% | 15.8% | 87.2% | 4.7 µM | 9.8% |  | CCOC(=O)C1=CC(c2ccc(F)cc2)C2=C(CC(C)(C)CC2=O)N1 (stereo not given) | 35.9% | 23.4% | 24.8% |  |  |  |
| inactive | 14.9% | inactive | 5.3% |  | inactive |  | CCOC(=O)C1(O)CC(c2ccc(F)cc2)C2=C(CC(C)(C)CC2=O)O1 (stereo not given) | 15.3% |  |  | -10.3% | -8.2% | -17.2% |
| 7.16% | 5.89% | 12.1% | 84.9% | 6.3 µM | inactive |  | CC1(C)CC(=O)C2=C(C1)NC(c1ccccc1)=CC2c1ccc(Cl)cc1 (stereo not given) | 23.5% | 16.4% | 18.9% | -25.56% | -19.32% | -22.47% |
| inactive | 81.3% | inactive | 12.3% |  | inactive | 5.3 µM | CC1(C)CC(=O)C2=C(C1)NC(C(=O)O)=CC2c1ccc(Br)cc1 (stereo not given) | 31.7% | 13.6% | 17.8% |  |  |  |
